Experimental data: ChEMBL document CHEMBL3421607, “Design, synthesis and antibacterial activity of cinnamaldehyde derivatives as inhibitors of the bacterial cell division protein FtsZ” (Eur J Med Chem, 2015)
Converted amounts (≈) assume the structure as drawn.

biological target: T1, Cell division protein FtsZ (Escherichia coli K-12, UniProt P0A9A6); assay: (§1) Inhibition of Escherichia coli ATCC 25922 recombinant N-His6-tagged FtsZ polymerization expressed in Escherichia coli BL21(DE3) incubated for 15 mins prior to GTP addition measured after 390 mins by malachite green staining-based GTPase assay; conditions: in the assay text read “30 mins” for “390 mins”
T1 sequence (P0A9A6 whole entry): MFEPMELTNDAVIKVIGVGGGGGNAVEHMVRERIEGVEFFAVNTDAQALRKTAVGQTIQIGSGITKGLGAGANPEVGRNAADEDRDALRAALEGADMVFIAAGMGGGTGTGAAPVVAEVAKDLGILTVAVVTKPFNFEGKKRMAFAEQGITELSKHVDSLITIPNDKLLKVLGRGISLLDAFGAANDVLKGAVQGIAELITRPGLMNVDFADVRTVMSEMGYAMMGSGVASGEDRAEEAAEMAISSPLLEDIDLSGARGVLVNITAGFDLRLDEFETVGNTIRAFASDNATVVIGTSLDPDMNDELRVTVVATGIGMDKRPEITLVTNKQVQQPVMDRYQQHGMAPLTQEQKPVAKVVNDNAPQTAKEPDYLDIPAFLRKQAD
Method in brief: (§2)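 Purified N-His6 E. coli FtsZ (10 µM) in 50 mM MES, 5 mM MgCl2, 50 mM KCl, pH 6.5 with compound at varying concentrations (2% DMSO), preincubated 15 min at room temperature. 50 μM GTP then added for 30 min at 37°C. Released phosphate measured by Malachite Green reagent (20% v/v) at A620, background-subtracted and read against a phosphate standard curve.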

Structure (SMILES) | IC50 [µM]
Cc1nc2ccccc2n1C(=O)/C=C/c1ccc(Cl)cc1Cl | 90.6

biological target: T2, Cell division protein FtsZ (Escherichia coli K-12) (UniProt P0A9A6); assay: as §1; conditions: in the assay text read “30 mins” for “390 mins”; method in brief: as §2
T2 sequence (whole entry): T1 sequence (P0A9A6 whole entry)

Structure (SMILES) | inhibition
Cc1nc2ccccc2n1C(=O)/C=C/c1ccc(F)cc1 | Dose-dependent effect
Cc1nc2ccccc2n1C(=O)/C=C/c1ccc(Cl)cc1 | Dose-dependent effect
Cc1nc2ccccc2n1C(=O)/C=C/c1ccc(Cl)cc1Cl | Dose-dependent effect

tested on: Bacillus subtilis; assay: Antibacterial activity against Bacillus subtilis; assay type: functional; conditions: not given
Method in brief: (§3)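 NCCLS tube-dilution MIC using B. subtilis ATCC9372 and E. coli ATCC25922. Strains were grown on Mueller Hinton agar at 37°C for 24 h. […] Tubes were incubated at 37°C for 24 h, and the MIC was read as the last tube without turbidity.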

Structure (SMILES) | MIC [µg/mL]
O=C/C=C/c1ccccc1 | 500 (≈ 3780 µM)

tested on: Streptococcus pyogenes; assay: Antibacterial activity against penicillin-susceptible Streptococcus pyogenes clinical isolates after 24 hrs by broth microdilution method; assay type: functional; conditions: not given

Structure (SMILES) | MIC [µg/mL]
Cc1nc2ccccc2n1C(=O)/C=C/c1ccc(F)cc1 | 128 (≈ 457 µM)
Cc1nc2ccccc2n1C(=O)/C=C/c1ccc(Cl)cc1 | 32 (≈ 108 µM)
Cc1nc2ccccc2n1C(=O)/C=C/c1ccc(Cl)cc1Cl | > 128

tested on: Streptococcus pyogenes; assay: Antibacterial activity against penicillin-resistant Streptococcus pyogenes clinical isolates after 24 hrs by broth microdilution method; assay type: functional; conditions: not given

Structure (SMILES) | MIC [µg/mL]
Cc1nc2ccccc2n1C(=O)/C=C/c1ccc(F)cc1 | 64 (≈ 228 µM)
Cc1nc2ccccc2n1C(=O)/C=C/c1ccc(Cl)cc1 | 8 (≈ 27 µM)
Cc1nc2ccccc2n1C(=O)/C=C/c1ccc(Cl)cc1Cl | 64 (≈ 193 µM)

tested on: Staphylococcus epidermidis; assay: Ratio of ciprofloxacin MIC to compound MIC for Staphylococcus epidermidis; assay type: functional; conditions: not given

Structure (SMILES) | Ratio
Cc1nc2ccccc2n1C(=O)/C=C/c1ccc(Cl)cc1Cl | >32

tested on: Staphylococcus aureus; assay: microbe, parasite or virus in culture; assay type: functional; conditions: ATCC 29213, 24 h

Structure (SMILES) | MIC [µg/mL]
Cc1nc2ccccc2n1C(=O)/C=C/c1ccc(F)cc1 | > 128
Cc1nc2ccccc2n1C(=O)/C=C/c1ccc(Cl)cc1 | > 128
Cc1nc2ccccc2n1C(=O)/C=C/c1ccc(Cl)cc1Cl | > 128

tested on: Staphylococcus aureus; assay: Antibacterial activity against penicillin-resistant Staphylococcus aureus clinical isolates after 24 hrs by broth microdilution method; assay type: functional; conditions: not given

Structure (SMILES) | MIC [µg/mL]
Cc1nc2ccccc2n1C(=O)/C=C/c1ccc(F)cc1 | 64 (≈ 228 µM)
Cc1nc2ccccc2n1C(=O)/C=C/c1ccc(Cl)cc1 | 64 (≈ 216 µM)
Cc1nc2ccccc2n1C(=O)/C=C/c1ccc(Cl)cc1Cl | 16 (≈ 48.3 µM)

tested on: Staphylococcus aureus; assay: microbe, parasite or virus in culture; assay type: functional; conditions: ATCC 25923, 24 h

Structure (SMILES) | MIC [µg/mL]
Cc1nc2ccccc2n1C(=O)/C=C/c1ccc(F)cc1 | 16 (≈ 57.1 µM)
Cc1nc2ccccc2n1C(=O)/C=C/c1ccc(Cl)cc1 | 8 (≈ 27 µM)
Cc1nc2ccccc2n1C(=O)/C=C/c1ccc(Cl)cc1Cl | 4 (≈ 12.1 µM)

tested on: Escherichia coli; assay: Antibacterial activity against Escherichia coli; assay type: functional; conditions: not given; method in brief: as §3

Structure (SMILES) | MIC [µg/mL]
O=C/C=C/c1ccccc1 | 1000 (≈ 7570 µM)

tested on: Bacillus subtilis; assay: microbe, parasite or virus in culture; assay type: functional; conditions: ATCC 9372, 24 h

Structure (SMILES) | MIC [µg/mL]
Cc1nc2ccccc2n1C(=O)/C=C/c1ccc(F)cc1 | 128 (≈ 457 µM)
Cc1nc2ccccc2n1C(=O)/C=C/c1ccc(Cl)cc1 | 128 (≈ 431 µM)
Cc1nc2ccccc2n1C(=O)/C=C/c1ccc(Cl)cc1Cl | 128 (≈ 386 µM)

tested on: Escherichia coli; assay: microbe, parasite or virus in culture; assay type: functional; conditions: ATCC 25922, 5 h

Structure (SMILES) | MIC [µg/mL]
Cc1nc2ccccc2n1C(=O)/C=C/c1ccc(F)cc1 | > 128
Cc1nc2ccccc2n1C(=O)/C=C/c1ccc(Cl)cc1 | > 128
Cc1nc2ccccc2n1C(=O)/C=C/c1ccc(Cl)cc1Cl | > 128

tested on: Escherichia coli; assay: microbe, parasite or virus in culture; assay type: functional; conditions: ATCC 25922, 24 h

Structure (SMILES) | MIC [µg/mL]
Cc1nc2ccccc2n1C(=O)/C=C/c1ccc(F)cc1 | 128 (≈ 457 µM)
Cc1nc2ccccc2n1C(=O)/C=C/c1ccc(Cl)cc1 | 128 (≈ 431 µM)
Cc1nc2ccccc2n1C(=O)/C=C/c1ccc(Cl)cc1Cl | 128 (≈ 386 µM)

tested on: Staphylococcus epidermidis; assay: Ratio of cinnamic acid MIC to compound MIC for Staphylococcus epidermidis; assay type: functional; conditions: not given

Structure (SMILES) | Ratio
Cc1nc2ccccc2n1C(=O)/C=C/c1ccc(Cl)cc1Cl | >32

biological target: T2, Cell division protein FtsZ (Escherichia coli K-12); assay: Inhibition of Escherichia coli ATCC 25922 recombinant N-His6-tagged FtsZ polymerization expressed in Escherichia coli BL21(DE3) by light scattering assay; conditions: not given
Method in brief: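 E. coli FtsZ (N-His6, expressed in BL21(DE3), Ni-affinity purified) at 12 µM in 50 mM MES, 5 mM MgCl2, 50 mM KCl, pH 6.5 with compound at various concentrations, 2% DMSO, 30°C. Right-angle light scattering at 400 nm (excitation and emission). 120 s baseline, then polymerization started with 2 mM GTP and followed for 2000 s.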

Structure (SMILES) | inhibition
Cc1nc2ccccc2n1C(=O)/C=C/c1ccc(F)cc1 | Dose-dependent effect
Cc1nc2ccccc2n1C(=O)/C=C/c1ccc(Cl)cc1 | Dose-dependent effect
Cc1nc2ccccc2n1C(=O)/C=C/c1ccc(Cl)cc1Cl | Dose-dependent effect

tested on: Bacillus subtilis; assay: microbe, parasite or virus in culture; assay type: functional; conditions: ATCC 9372, 5 h

Structure (SMILES) | MIC [µg/mL]
Cc1nc2ccccc2n1C(=O)/C=C/c1ccc(F)cc1 | > 128
Cc1nc2ccccc2n1C(=O)/C=C/c1ccc(Cl)cc1 | > 128
Cc1nc2ccccc2n1C(=O)/C=C/c1ccc(Cl)cc1Cl | > 128

tested on: Pseudomonas aeruginosa; assay: microbe, parasite or virus in culture; assay type: functional; conditions: ATCC 27853, 24 h

Structure (SMILES) | MIC [µg/mL]
Cc1nc2ccccc2n1C(=O)/C=C/c1ccc(F)cc1 | 128 (≈ 457 µM)
Cc1nc2ccccc2n1C(=O)/C=C/c1ccc(Cl)cc1 | 128 (≈ 431 µM)
Cc1nc2ccccc2n1C(=O)/C=C/c1ccc(Cl)cc1Cl | 128 (≈ 386 µM)

tested on: Pseudomonas aeruginosa; assay: microbe, parasite or virus in culture; assay type: functional; conditions: ATCC 27853, 5 h

Structure (SMILES) | MIC [µg/mL]
Cc1nc2ccccc2n1C(=O)/C=C/c1ccc(F)cc1 | > 128
Cc1nc2ccccc2n1C(=O)/C=C/c1ccc(Cl)cc1 | > 128
Cc1nc2ccccc2n1C(=O)/C=C/c1ccc(Cl)cc1Cl | > 128

tested on: Staphylococcus aureus; assay: microbe, parasite or virus in culture; assay type: functional; conditions: ATCC 25923, 5 h

Structure (SMILES) | MIC [µg/mL]
Cc1nc2ccccc2n1C(=O)/C=C/c1ccc(F)cc1 | 0.5 (≈ 1.78 µM)
Cc1nc2ccccc2n1C(=O)/C=C/c1ccc(Cl)cc1 | 0.5 (≈ 1.68 µM)
Cc1nc2ccccc2n1C(=O)/C=C/c1ccc(Cl)cc1Cl | 1 (≈ 3.02 µM)

tested on: Staphylococcus epidermidis; assay: Antibacterial activity against penicillin-resistant Staphylococcus epidermidis clinical isolates after 24 hrs by broth microdilution method; assay type: functional; conditions: not given

Structure (SMILES) | MIC [µg/mL]
Cc1nc2ccccc2n1C(=O)/C=C/c1ccc(F)cc1 | 16 (≈ 57.1 µM)
Cc1nc2ccccc2n1C(=O)/C=C/c1ccc(Cl)cc1 | 16 (≈ 53.9 µM)
Cc1nc2ccccc2n1C(=O)/C=C/c1ccc(Cl)cc1Cl | 4 (≈ 12.1 µM)

tested on: Staphylococcus epidermidis; assay: Ratio of curcumin MIC to compound MIC for Staphylococcus epidermidis; assay type: functional; conditions: not given

Structure (SMILES) | Ratio
Cc1nc2ccccc2n1C(=O)/C=C/c1ccc(Cl)cc1Cl | >32
